Data reported in ChEMBL document CHEMBL4350961, “Discovery of Pyrrolo[3,2- d]pyrimidin-4-one Derivatives as a New Class of Potent and Cell-Active Inhibitors of P300/CBP-Associated Factor Bromodomain” (J Med Chem, 2019).
Calls of active or inactive are those of the source. The calls are words filed in the database; no cut-off is given here.

Experiments:
[1] = target: Bromodomain and PHD finger-containing protein 3 (Homo sapiens) (UniProt Q9ULD4); assay: Binding affinity to human N-terminal His-tagged BRPF3 assessed as change in melting temperature at 10 uM by SYPRO orange dye-based fluorescence assay
In short: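 Thermal shift with His-tagged human bromodomain at 2 μM final in 10 mM HEPES pH 7.5, 500 mM NaCl. Compound at 10 μM final with 0.1% DMSO; SYPRO Orange at 1:1000. Equilibrated 3 min at 25 °C, then heated from 25 to 95 °C at 1 °C/min. Melting temperature shift taken from fluorescence; at least duplicate.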

[2] = target: Bromodomain-containing protein 9 (Homo sapiens) (UniProt Q9H8M2); assay: Binding affinity to human partial length BRD9 (R130 to V259 residues) expressed in bacterial expression system at 1 uM by BROMOscan assay
In short: (§1)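 BROMOscan bromodomain cross-screen run by an outside service, compound at 1 µM against 32 recombinant bromodomains. Binding given as percent of control.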

[3] = target: Bromodomain testis-specific protein (Homo sapiens) (UniProt Q58F21); assay: Binding affinity to human partial length BRDT bromodomain 2 (K250 to E382 residues) expressed in bacterial expression system at 1 uM by BROMOscan assay; in short: as §1
[4] = target: Activin receptor type-1B (Homo sapiens) (UniProt P36896); assay: Inhibition of recombinant human ALK4 (150 to end residues) at 10 uM using casein as substrate measured after 40 mins in presence of [gamma33P]ATP by scintillation counting method
[5] = target: Bone morphogenetic protein receptor type-1B (Homo sapiens) (UniProt O00238); assay: Inhibition of recombinant human ALK6 (148 to end residues) at 10 uM using casein as substrate measured after 40 mins in presence of [gamma33P]ATP by scintillation counting method
Sequence of Bone morphogenetic protein receptor type-1B (Homo sapiens) (O00238 whole entry): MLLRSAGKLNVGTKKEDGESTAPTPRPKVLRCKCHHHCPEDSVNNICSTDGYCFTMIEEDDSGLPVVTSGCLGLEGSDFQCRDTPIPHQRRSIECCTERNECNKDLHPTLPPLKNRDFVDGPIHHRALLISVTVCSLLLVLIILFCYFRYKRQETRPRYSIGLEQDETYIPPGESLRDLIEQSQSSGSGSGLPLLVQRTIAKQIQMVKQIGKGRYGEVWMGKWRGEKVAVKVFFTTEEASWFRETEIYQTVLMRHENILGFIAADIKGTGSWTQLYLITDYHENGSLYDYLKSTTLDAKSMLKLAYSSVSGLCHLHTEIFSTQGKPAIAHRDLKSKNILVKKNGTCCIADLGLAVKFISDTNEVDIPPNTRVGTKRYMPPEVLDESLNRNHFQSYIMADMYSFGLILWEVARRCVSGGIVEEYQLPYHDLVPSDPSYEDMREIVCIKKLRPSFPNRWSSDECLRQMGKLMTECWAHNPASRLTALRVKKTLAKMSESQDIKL

[6] = target: CDK3/Cyclin E (Homo sapiens) (UniProt P24864+Q00526); assay: Inhibition of recombinant full-length human CDK3/cyclinE at 10 uM using histone H1 as substrate measured after 40 mins in presence of [gamma33P]ATP by scintillation counting method; assay type: protein-complex assay
[7] = target: CDK9/cyclin T1 (Homo sapiens) (UniProt O60563+P50750); assay: Inhibition of recombinant full length human CDK9/cyclinT1 at 10 uM using KTFCGTPEYLAPEVRREPRILSEEEQEMFRDFDYIADWC as substrate measured after 40 mins in presence of [gamma33P]ATP by scintillation counting method; assay type: protein-complex assay
[8] = target: Cyclin-dependent kinase 13/Cyclin-K (Homo sapiens) (UniProt Q14004+O75909); assay: Inhibition of recombinant full length human CDK13/cyclinK at 10 uM using RSRSRSRSRSRSRSR as substrate measured after 120 mins in presence of [gamma33P]ATP by scintillation counting method; assay type: protein-complex assay
[9] = test system: CDK18/Cyclin Y (Homo sapiens), Q07002+Q8ND76 [T166M]; assay: Inhibition of recombinant full length human cyclinY/CDK18 T166M mutant at 10 uM using YRRAAVPPSPSLS as substrate measured after 40 mins in presence of [gamma33P]ATP by scintillation counting method; assay type: protein-complex assay
[10] = target: Dual specificity tyrosine-phosphorylation-regulated kinase 1B (Homo sapiens) (UniProt Q9Y463); assay: Inhibition of recombinant full-length human DYRK1B at 10 uM using RRRFRPASPLRGPPK as substrate measured after 40 mins in presence of [gamma33P]ATP by scintillation counting method
[11] = target: Fibroblast growth factor receptor 4 (Homo sapiens) (UniProt P22455); assay: Inhibition of recombinant human FGFR4 (442 to 755 residues) at 10 uM using poly(Glu, Tyr) 4:1 as substrate measured after 40 mins in presence of [gamma33P]ATP by scintillation counting method
[12] = target: Tyrosine-protein kinase Fyn (Homo sapiens) (UniProt P06241); assay: Inhibition of recombinant full-length human FYN at 10 uM using Cdc2 peptide as substrate measured after 40 mins in presence of [gamma33P]ATP by scintillation counting method
[13] = target: Serine/threonine-protein kinase STK11 (Homo sapiens) (UniProt Q15831); assay: Inhibition of recombinant full-length human LKB1 at 10 uM using LSNLYHQGKFLQTFCGSPLYRRR as substrate measured after 40 mins in presence of [gamma33P]ATP by scintillation counting method
[14] = target: Leukocyte tyrosine kinase receptor (Homo sapiens) (UniProt P29376); assay: Inhibition of recombinant human LTK (450 to end residues) at 10 uM using GEEPLYWSFPAKKK as substrate measured after 40 mins in presence of [gamma33P]ATP by scintillation counting method
[15] = target: Platelet-derived growth factor receptor beta (Homo sapiens) (UniProt P09619); assay: Inhibition of recombinant human PDGFRbeta (557 to end residues) at 10 uM using poly(Glu, Tyr) 4:1 as substrate measured after 40 mins in presence of [gamma33P]ATP by scintillation counting method
[16] = target: Protein kinase C gamma type (Homo sapiens) (UniProt P05129); assay: Inhibition of recombinant full-length human PKCgamma at 10 uM using histone H1 as substrate measured after 40 mins in presence of [gamma33P]ATP by scintillation counting method
[17] = target: Serine/threonine-protein kinase PLK1 (Homo sapiens) (UniProt P53350); assay: Inhibition of recombinant full-length human Plk1 at 10 uM using casein as substrate measured after 40 mins in presence of [gamma33P]ATP by scintillation counting method
Sequence of Serine/threonine-protein kinase PLK1 (Homo sapiens) (P53350 whole entry): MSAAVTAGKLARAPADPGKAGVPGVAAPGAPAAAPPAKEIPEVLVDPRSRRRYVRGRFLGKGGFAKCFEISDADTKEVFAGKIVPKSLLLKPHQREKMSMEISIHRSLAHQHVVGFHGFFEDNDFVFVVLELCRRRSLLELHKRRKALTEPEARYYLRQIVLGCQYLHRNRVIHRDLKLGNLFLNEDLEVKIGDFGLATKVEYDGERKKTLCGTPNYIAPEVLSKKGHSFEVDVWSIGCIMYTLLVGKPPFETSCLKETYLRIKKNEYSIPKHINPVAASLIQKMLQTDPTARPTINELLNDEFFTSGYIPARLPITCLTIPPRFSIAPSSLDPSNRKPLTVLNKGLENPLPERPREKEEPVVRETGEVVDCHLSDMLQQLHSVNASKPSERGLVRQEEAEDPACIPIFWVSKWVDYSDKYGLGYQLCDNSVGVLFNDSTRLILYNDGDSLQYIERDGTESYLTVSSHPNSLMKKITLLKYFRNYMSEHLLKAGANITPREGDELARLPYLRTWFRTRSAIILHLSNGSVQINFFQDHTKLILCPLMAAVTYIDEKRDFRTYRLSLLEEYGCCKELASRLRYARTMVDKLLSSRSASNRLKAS

[18] = target: Ribosomal protein S6 kinase alpha-6 (Homo sapiens) (UniProt Q9UK32); assay: Inhibition of recombinant full-length human Rsk4 at 10 uM using LRRASLG as substrate measured after 40 mins in presence of [gamma33P]ATP by scintillation counting method
[19] = target: Serine/threonine-protein kinase tousled-like 2 (Homo sapiens) (UniProt Q86UE8); assay: Inhibition of human TLK2 (387 to end residues) using casein as substrate measured after 40 mins in presence of [gamma33P]ATP by scintillation counting method
[20] = target: Testis-specific serine/threonine-protein kinase 4 (Homo sapiens) (UniProt Q6SA08); assay: Inhibition of recombinant full-length human TSSK4 at 10 uM using KKLNRTLSFAEPG as substrate measured after 40 mins in presence of [gamma33P]ATP by scintillation counting method
Sequence of Testis-specific serine/threonine-protein kinase 4 (Homo sapiens) (Q6SA08 whole entry, the tested form may be a part): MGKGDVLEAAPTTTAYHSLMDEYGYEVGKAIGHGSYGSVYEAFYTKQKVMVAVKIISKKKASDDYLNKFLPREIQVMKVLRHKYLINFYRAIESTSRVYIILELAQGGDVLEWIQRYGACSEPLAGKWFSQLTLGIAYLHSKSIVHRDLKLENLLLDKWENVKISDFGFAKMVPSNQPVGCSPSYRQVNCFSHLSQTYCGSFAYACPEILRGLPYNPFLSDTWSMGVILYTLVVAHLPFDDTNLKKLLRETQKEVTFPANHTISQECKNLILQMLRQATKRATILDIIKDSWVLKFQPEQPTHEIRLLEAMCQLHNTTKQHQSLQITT

[21] = target: Serine/threonine-protein kinase WNK1 (Homo sapiens) (UniProt Q9H4A3); assay: Inhibition of human WNK1 (1 to 491 residues) using myelin basic protein as substrate measured after 120 mins in presence of [gamma33P]ATP by scintillation counting method
Sequence of Serine/threonine-protein kinase WNK1 (Homo sapiens) (Q9H4A3 whole entry, looked up, the tested form may be a part): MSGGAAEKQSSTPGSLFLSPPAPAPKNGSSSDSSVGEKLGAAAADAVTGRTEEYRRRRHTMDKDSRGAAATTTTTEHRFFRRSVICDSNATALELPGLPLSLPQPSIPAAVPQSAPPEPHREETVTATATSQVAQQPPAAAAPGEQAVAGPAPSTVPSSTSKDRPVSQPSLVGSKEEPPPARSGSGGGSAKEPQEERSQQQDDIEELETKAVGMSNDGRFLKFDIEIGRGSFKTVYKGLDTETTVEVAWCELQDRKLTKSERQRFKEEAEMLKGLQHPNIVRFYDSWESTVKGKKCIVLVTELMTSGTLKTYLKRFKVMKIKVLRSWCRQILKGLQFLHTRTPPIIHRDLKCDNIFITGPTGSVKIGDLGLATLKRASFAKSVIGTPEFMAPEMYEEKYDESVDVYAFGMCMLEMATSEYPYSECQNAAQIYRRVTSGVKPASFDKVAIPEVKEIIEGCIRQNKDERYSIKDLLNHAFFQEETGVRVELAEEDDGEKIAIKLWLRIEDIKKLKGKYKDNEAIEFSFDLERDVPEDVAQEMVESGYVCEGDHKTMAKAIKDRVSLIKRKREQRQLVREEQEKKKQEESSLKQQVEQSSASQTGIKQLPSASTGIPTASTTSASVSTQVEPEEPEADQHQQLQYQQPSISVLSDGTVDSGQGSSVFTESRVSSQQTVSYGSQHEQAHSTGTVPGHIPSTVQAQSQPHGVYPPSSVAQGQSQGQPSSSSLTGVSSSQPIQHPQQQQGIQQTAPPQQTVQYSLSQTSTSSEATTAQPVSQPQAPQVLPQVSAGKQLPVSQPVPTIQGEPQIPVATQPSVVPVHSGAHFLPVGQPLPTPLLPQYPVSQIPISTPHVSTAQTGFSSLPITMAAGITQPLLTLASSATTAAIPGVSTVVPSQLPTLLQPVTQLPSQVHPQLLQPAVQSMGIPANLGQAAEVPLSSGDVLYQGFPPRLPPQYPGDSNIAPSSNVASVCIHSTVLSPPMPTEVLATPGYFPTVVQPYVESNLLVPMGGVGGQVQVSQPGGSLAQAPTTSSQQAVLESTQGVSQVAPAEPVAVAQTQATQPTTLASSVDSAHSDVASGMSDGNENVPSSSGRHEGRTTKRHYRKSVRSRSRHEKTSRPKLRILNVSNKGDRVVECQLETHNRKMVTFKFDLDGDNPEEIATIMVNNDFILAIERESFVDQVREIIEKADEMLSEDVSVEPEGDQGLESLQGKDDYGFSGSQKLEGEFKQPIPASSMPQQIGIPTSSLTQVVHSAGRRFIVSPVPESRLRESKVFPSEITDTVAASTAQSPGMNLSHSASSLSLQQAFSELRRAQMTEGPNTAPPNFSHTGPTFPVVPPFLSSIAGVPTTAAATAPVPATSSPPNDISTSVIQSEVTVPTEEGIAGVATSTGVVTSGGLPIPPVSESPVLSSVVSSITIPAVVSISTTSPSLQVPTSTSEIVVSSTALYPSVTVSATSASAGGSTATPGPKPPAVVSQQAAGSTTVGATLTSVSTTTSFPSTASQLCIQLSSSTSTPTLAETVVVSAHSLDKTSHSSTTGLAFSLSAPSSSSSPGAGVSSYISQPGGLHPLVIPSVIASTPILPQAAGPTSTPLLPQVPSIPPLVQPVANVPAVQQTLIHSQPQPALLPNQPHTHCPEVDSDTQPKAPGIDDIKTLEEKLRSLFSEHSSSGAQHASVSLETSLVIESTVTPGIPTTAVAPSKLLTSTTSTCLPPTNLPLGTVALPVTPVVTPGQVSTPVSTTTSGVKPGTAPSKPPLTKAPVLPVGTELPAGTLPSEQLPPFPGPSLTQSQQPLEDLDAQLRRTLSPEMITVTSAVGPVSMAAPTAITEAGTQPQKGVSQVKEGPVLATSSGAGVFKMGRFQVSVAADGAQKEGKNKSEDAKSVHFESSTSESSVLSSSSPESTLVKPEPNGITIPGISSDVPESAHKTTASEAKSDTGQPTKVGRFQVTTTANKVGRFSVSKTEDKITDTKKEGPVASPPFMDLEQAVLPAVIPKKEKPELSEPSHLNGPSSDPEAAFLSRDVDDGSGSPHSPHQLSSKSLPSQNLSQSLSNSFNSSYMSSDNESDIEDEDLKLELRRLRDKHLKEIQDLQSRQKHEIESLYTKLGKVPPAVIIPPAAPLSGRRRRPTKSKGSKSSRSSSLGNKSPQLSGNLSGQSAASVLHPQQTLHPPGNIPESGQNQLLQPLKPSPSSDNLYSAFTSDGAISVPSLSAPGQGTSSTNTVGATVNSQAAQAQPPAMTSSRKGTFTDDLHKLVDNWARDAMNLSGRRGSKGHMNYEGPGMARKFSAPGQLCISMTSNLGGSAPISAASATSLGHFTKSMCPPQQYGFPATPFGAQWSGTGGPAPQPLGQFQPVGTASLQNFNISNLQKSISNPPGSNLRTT

[22] = target: Phosphatidylinositol 5-phosphate 4-kinase type-2 alpha (Homo sapiens) (UniProt P48426); assay: Inhibition of recombinant full-length human PIP4K2alpha at 10 uM using phosphatidylinositol 5-phosphate as substrate measured after 40 mins by HTRF assay
Sequence of Phosphatidylinositol 5-phosphate 4-kinase type-2 alpha (Homo sapiens) (P48426 whole entry): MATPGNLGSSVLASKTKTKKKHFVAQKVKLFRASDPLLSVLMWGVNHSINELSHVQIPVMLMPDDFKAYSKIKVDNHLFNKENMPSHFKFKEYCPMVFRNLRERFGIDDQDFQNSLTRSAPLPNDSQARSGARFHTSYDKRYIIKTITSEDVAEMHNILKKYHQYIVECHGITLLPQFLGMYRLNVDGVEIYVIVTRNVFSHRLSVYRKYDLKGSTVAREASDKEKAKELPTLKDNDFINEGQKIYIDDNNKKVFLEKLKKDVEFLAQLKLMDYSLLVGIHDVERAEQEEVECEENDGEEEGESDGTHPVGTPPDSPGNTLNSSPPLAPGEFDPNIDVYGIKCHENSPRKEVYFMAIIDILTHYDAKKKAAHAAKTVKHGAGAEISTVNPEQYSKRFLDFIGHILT

[23] = target: Phosphatidylinositol 4-phosphate 5-kinase type-1 gamma (Homo sapiens) (UniProt O60331); assay: Inhibition of recombinant full-length human PIP5K1gamma at 10 uM using phosphatidylinositol 4-phosphate as substrate measured after 40 mins by HTRF assay
Sequence of Phosphatidylinositol 4-phosphate 5-kinase type-1 gamma (Homo sapiens) (O60331 whole entry): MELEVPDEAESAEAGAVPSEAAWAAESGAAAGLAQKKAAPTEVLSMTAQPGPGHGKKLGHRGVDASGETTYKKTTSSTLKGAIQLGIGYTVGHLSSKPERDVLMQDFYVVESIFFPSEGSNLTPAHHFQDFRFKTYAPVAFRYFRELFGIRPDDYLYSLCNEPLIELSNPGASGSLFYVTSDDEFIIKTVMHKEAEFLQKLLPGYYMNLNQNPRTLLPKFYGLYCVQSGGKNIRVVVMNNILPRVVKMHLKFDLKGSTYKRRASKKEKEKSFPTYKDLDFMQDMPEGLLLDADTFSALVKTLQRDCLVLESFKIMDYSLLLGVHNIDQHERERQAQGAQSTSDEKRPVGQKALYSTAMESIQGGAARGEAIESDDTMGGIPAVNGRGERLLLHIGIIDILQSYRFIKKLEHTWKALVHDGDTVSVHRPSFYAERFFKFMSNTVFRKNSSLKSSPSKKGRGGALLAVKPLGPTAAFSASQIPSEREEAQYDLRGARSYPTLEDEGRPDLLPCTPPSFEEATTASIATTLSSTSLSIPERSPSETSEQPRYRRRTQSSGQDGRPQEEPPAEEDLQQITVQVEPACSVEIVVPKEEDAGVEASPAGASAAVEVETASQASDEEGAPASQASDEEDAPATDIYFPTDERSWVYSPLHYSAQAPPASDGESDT

Structure (SMILES): CN1C[C@H](Nc2nc3cc[nH]c3c(=O)n2C)C[C@H](c2ccc3c(c2)OCCO3)C1
- ΔTm [1]: 1.7 °C
- Activity [2]: inactive
- Activity [3]: inactive
- inhibition [4]: inactive
- inhibition [5]: inactive
- inhibition [6]: inactive
- inhibition [7]: inactive
- inhibition [8]: inactive
- inhibition [9]: inactive
- inhibition [10]: inactive
- inhibition [11]: inactive
- inhibition [12]: inactive
- inhibition [13]: inactive
- inhibition [14]: inactive
- inhibition [15]: inactive
- inhibition [16]: inactive
- inhibition [17]: inactive
- inhibition [18]: inactive
- inhibition [19]: inactive
- inhibition [20]: inactive
- inhibition [21]: inactive
- inhibition [22]: inactive
- inhibition [23]: inactive
